# Compound activity (PubChem)
# SUMO HTRF inh: inhibitors of in vitro SUMOylation cascade, primary screen, biochemical, HTRF, uHTS; SUMO-conjugating enzyme UBC9 (Homo sapiens), P63279; HTRF SUMOylation assay, SAE1/SAE2 + UBC9; inhibition, % at 35 µM; 0.36% of 290,000 active; AID 2006, 2009; in the data active = inhibition above about 50%, passing the limit was not always enough
# Target sequence (P63279 whole entry, looked up): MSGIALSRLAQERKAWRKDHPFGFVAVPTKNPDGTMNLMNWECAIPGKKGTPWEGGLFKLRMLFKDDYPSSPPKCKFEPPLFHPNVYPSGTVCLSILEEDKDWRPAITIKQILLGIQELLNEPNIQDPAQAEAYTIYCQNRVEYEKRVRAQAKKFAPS
# NALP1 inh: NALP1 inflammasome inhibitors in reconstituted yeast, colorimetric, S. cerevisiae, triplicate retest | S. cerevisiae NALP1/ASC/caspase-1 growth, X-gal OD620, 72 h | inhibition, % at 10 µM | 0.61% of 280,000 active | AID 2071, 2009; in the data active = inhibition mostly above about 24%, no sharp cut-off; inactive = mostly below about 32%
# Mot1-301 SUMO: yeast Mot1-301 growth rescue at high temperature, primary screen, SUMOylation pathway inhibitor project, S. cerevisiae, ATP luminescence, 38.5C. growth rescue, % at 18.8 µM. S. cerevisiae Mot1-301 growth rescue; percent above DMSO median, 100 means doubled. 1% of 320,000 active;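 active = every valid replicate shows activation above 250% relative to neutral control wells; inactive = the rest, any valid replicate at or below 250%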;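 also: OY570 slx delta 5 strain wells were the positive control but not used for scaling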
# VIM-2 inh: VIM-2 metallo-beta-lactamase inhibitors, primary screen, biochemical, epi-absorbance readout, Pseudomonas aeruginosa enzyme; purified VIM-2, nitrocefin hydrolysis, epi-absorbance fluorescence; inhibition, % at 5.6 µM; 0.89% of 290,000 active;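 active = inhibition above the mean of all tested compounds plus 3 SD, cutoff set per screening run, cut at about 7.5% in these data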;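 also: red hydrolysis product quenches plate fluorescence so inhibitors raise well fluorescence; 0% = enzyme with DMSO and 100% = DMSO without enzyme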
# IMP-1 inhibitor: IMP-1 metallo-beta-lactamase inhibitors, primary screen, biochemical, epi-absorbance readout, Pseudomonas aeruginosa enzyme. metallo-beta-lactamase IMP-1 (Pseudomonas aeruginosa). inhibition, % at 5.6 µM. 0.45% of 290,000 active. purified IMP-1, nitrocefin hydrolysis, epi-absorbance fluorescence;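 active = inhibition above the mean plus 3 SD of all compounds in the same screening run, cut at about 4.5% in these data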;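 also: 0% = IMP-1 with DMSO and 100% = DMSO wells lacking enzyme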
#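 Assay system: purified IMP-1; Quantity: IMP-1 0.2 nM before substrate addition; Medium: HEPES buffer pH 7.1 with ZnSO4 and Brij 35; Incubation: 15 min enzyme–compound preincubation, then 25 min nitrocefin reaction, 25 °C; Signal: fluorescence quenching readout, ex 480/em 530 nm; Controls: DMSO with and without IMP-1; Repeats: singlicate testing.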
# DNA FID counter: compounds displacing fluorescent DNA intercalator, primary screen, artefact control for HCV NS3 helicase inhibitor project, biochemical, FID fluorescence; DNA fluorescent intercalator displacement; inhibition, % at 7.9 µM; 0.17% of 290,000 active; AID 1845, 2009; in the data active = inhibition above about 37%;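 also: 0% = vehicle and 100% = reference compound; higher means more ethidium bromide displaced from hairpin DNA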
# Active calls of the source: *; · = no result shown. Shown are actives, neighbours in structure and some others; about 2.9% of the full set was active somewhere.
SMILES,SUMO HTRF inh,NALP1 inh,Mot1-301 SUMO,VIM-2 inh,IMP-1 inhibitor,DNA FID counter
CC1=NN(c2ccc(C(=O)O)c(N)c2)C(=O)C1,79*,18,121,-1,-2,-28
CCN(CC)CCNC(=O)Cn1ncc2ccccc2c1=O,12,-7,776*,0,-3,0
CN1CCN(C(=O)c2ccc3c(=O)n(Cc4ccco4)c(=S)[nH]c3c2)CC1,14,-8,10,8.3*,-1,10
O=C(CN1C(=O)C2CC=CCC2C1=O)Nc1ccc(S(=O)(=O)N2CCOCC2)cc1 (centres undefined),3,-15,297*,-3,-4,7
COc1ccc(CC(=O)N/N=C(\C)CC(=O)NCc2ccco2)cc1OC,-2,-9,-14,-4,-3,-29
COc1ccc(CNC(=O)OCc2nccnc2C(=O)Nc2ccc(Br)cn2)cc1,16,25,-1,0,-2,-9
O=C1CCCCCN1CP(=O)(O)CN1CCCCCC1=O,9,9,564*,-2,-2,2
CCOC(=O)C1CCN(S(=O)(=O)c2ccc3[nH]c4c(c3c2)CCCC4)CC1,6,12,14,8.1*,1,-29
O=C(O)c1cccc(S(=O)(=O)N2CCC(Cc3ccccc3)CC2)c1,13,2,-7,-1,0,-26
Cc1c(C(=O)N2CCOCC2)sc(NC(=O)Cc2ccccc2)c1C#N,15,8,96,-3,-4,2
Cc1ccc(NC(=O)CN(C)C(=O)CCC(=O)c2cccs2)cc1,5,25,164,-2,8.9*,-9
COCCN(CCOC)c1cc(C)c(C#N)c2nc3ccccc3n12,47,10,511,-2,-5,-7
CCn1c2ccccc2c2cc(CNCc3ccc(OC)cc3OC)ccc21,-4,23*,3,-7,-2,27
CCCN1CCN(CCCNC(=O)CCNC(=O)Cn2ccc3ccccc3c2=O)CC1,8,50,·,1,5.4*,-2
Cc1ccc(NC(=S)N2CCC(c3nc4ccccc4s3)CC2)cc1,-17,34,16,-3,-3,-2
COc1ccc(C(=O)CCN2CCN(c3ccccc3F)CC2)cc1,-3,14,616*,-3,-2,0
COc1ccc(C(N)=O)c(OCC(=O)Nc2cc(C)on2)c1,·,·,-4,·,·,·
Cc1ccc(CCNC(=O)c2nc(CS(=O)(=O)c3ccc(Cl)cc3)no2)cc1,4,9,-15,-2,-3,-33
Cc1cccn2c(=O)c3cc(C(=O)NCc4ccco4)c(=N)n(C4CCCC4)c3nc12,20,7,-11,8.2*,-4,-11
CCOc1cccc(C(=O)N/N=C/c2coc3ccccc3c2=O)c1,13,6,0,-5,5.5*,-10
O=c1[nH]nc(Sc2ncnc3sccc23)n1CCc1ccccc1,-4,8,92,9.7*,-4,-15
Cc1ccccc1-n1c(SCC(=O)N2CCOCC2)nc(O)c(Cc2ccccc2)c1=O,13,27,12,-1,5.2*,-27
COc1cccc(C(=O)NC2CC3CCCC(C2)N3CC(=O)Nc2ccc(N(C)C)cc2)c1 (centres undefined),-10,-8,13,-2,-6,7
CN(C)CCCN(CCCN(C)C)C(=S)Nc1ccc(S(=O)(=O)N2CCOCC2)cc1,18,12,18,-5,-3,37*
COC(=O)c1c(NC(=O)C(C)(C)C)csc1C,7,36,0,-2,-2,-1
SMILES,SUMO HTRF inh,NALP1 inh,Mot1-301 SUMO,VIM-2 inh,IMP-1 inhibitor,DNA FID counter
CCOC(=O)COc1ccc2c(C#N)c3ccccn3c2c1,36,5,·,1,0,7
NNC(=O)Cn1nc2n(c1=O)-c1ccccc1SC2,-1,2,4,-3,-3,-9
COCc1c(C(=O)Nc2ccc3nc(N4CCOCC4)sc3c2)oc2ccccc12,·,·,-14,·,·,·
CC1CCCN(CCCNC(=O)c2ccc(NC(=O)C3=CSCCO3)cc2)C1 (centres undefined),15,10,101,-1,-1,3
CCNC(=O)COC(=O)c1ccc(-n2nc(C)cc2C)cc1,9,-16,-2,-2,-2,-4
Cc1cccc(C)c1NC(=O)CN(C)C(=O)Cn1c(=O)cnc2ccccc21,22,30*,1,-4,-4,-6
CCn1cc(/C=C(\NC(=O)c2ccc(OC)cc2)C(=O)N2CCOCC2)c2ccccc21,·,16,-12,2,1,-35
COc1cccc(-c2c(NC(=O)c3ccco3)oc3ccc(Cl)cc3c2=O)c1,13,2,6,0,-4,-25
CC(=O)Nc1cccc(NC(=O)c2cc(-c3cccnc3)nc3ccc(Cl)cc23)c1,-1,-5,224,0,-1,-24
CCOC(=O)CC1C(=O)NCCN1C(=O)c1ccc(Cl)cc1Cl (centres undefined),-5,12,2,-1,-6,-8
CC/C(=N/Nc1ccccc1C)c1cnnc(SC)n1,19,30,17,2,-2,-4
CN1C(=S)NC(C)(C)CC1(C)c1ccc(O)cc1O (centres undefined),-1,16,-9,8.3*,-3,-3
O=C(Nc1cccc(F)c1)NC1(C(=O)N2CCOCC2)CCCCC1,8,4,116,1,-2,7
CCOC(=O)N1CCC2(CC1)C(C#N)=C(N)Oc1c2c(C)nn1-c1cccc(Cl)c1,-3,-7,151,-3,-4,-28
COC(=O)C(NC(=O)CCc1c(C)nc2c(c(C)nn2-c2ccccc2)c1C)C(C)C (centres undefined),1,32,-30,2,4.6*,-43
O=C1NCCN/C1=C\C(=O)c1ccc(F)cc1,30,26,-8,0,-2,0
COc1cc(OC)c(C2=NOC(C(=O)N3CCCc4ccccc43)C2)cc1Cl (centres undefined),-14,37*,144,-2,-1,-2
Cc1ccc(NC(=O)CN2CCN(C(=O)c3ccco3)CC2)cc1,5,8,2,-1,-2,-10
O=C(O)c1cccc(NS(=O)(=O)c2ccc(C3CCCCC3)cc2)c1,15,-1,11,2,1,-28
